Laboratory results: the EternaBench riboswitch data

Tested on: MS2 coat protein
Assay: apparent Kd, MS2 coat protein; higher = weaker binding; RNA-MaP array; FMN 200 µM where present
Method in brief: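 Apparent Kd: the median of filtered binding-curve fits from single clusters. Designs were transcribed on Illumina sequencing-chip clusters by stalled E. coli RNA polymerase and titrated with SNAP-549-labelled MS2 coat protein from 0.7 or 1.5 nM, doubling to 3 µM, in 100 mM Tris-HCl pH 7.5, 80 mM KCl, 4 mM MgCl2, BSA, DTT, yeast tRNA and Tween-20. Each series ran without and then with constant ligand, and green signal was normalised to red-channel RNA signal and control-cluster median Fmax.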

[1] = designed as: OFF switch for flavin mononucleotide, no ligand
[2] = ligand present: flavin mononucleotide, designed as: OFF switch for flavin mononucleotide
[3] = designed as: ON switch for flavin mononucleotide, no ligand
[4] = ligand present: flavin mononucleotide, designed as: ON switch for flavin mononucleotide

Row | Sequence | apparent Kd [1] [nM] | apparent Kd [2] [nM] | apparent Kd [3] [nM] | apparent Kd [4] [nM]
1 | UAGCUCUCGGCAGGAUAUCCUGCAUAAUGUCGAGUCCGCGCCCGGACAUGAGGAUCACCCAUGUAGGAGAAGGGCCCACGGGCU | 24.2 | 45.5 | – | –
2 | UUUUAACAUGAGGAUCACCCAUGUGAGGAUAUCGAAAUUUAUAUUAAUAUUUAUUUUACGAGAAGGCACAUUUU | 98 | 102 | – | –
3 | UACCUCACUUCUUUGACUCACAUGAGGAUCACCCAUGUAAUAUAGGAUAUGCAUUUUAUUUCUUUGCAGAAGGAUAUUAGUUUU | 42.8 | 79.2 | – | –
4 | UUAAUCUAUACAGGAUAUCCAUACGGUGCAUACGGAGAAGGGUAACAAUCAUGAGGACAUGAGGAUCACCCAUGUUCUGACCAU | – | – | 7.23 | 6.35
5 | AUAAUAAUAUAAGGAUAUACGUCACUGCGUCAGCAGUGUGGUAAGAUCACAUGAGGAUCACCCAUGUAGAAGGAUAAAUUAAAU | 12.4 | 9.22 | – | –
6 | UGUUGUAUUACAGGAUAUCUAGUAUUUUUAUUCAGAGAAGGGUAUUCACAUGAGGAUCACCCAUGUAUAUACGAGGAAGUUGUG | – | – | 45.2 | 46.2
7 | GAAAACGGAGAGGAUAUUUGAGAUCAAAGCUCCAAAGAAGGCUCCACAUGAGGAUCACCCAUGUGGUCUUCAAA | 13.5 | 111 | – | –
8 | GGGCAACAUGAGGAUCACCCAUGUCAGGAUAUUGGGCCGGGCCCGAAAGGGCCCGGAACAAGAAGGGACAGCCC | 23.5 | 24.5 | – | –
9 | UUUCCAUAGAUAGGAUAUCAGUUUACAUGAGGAUCACCCAUGUUCUCUUUGGUUAUAAUUAUAUCUGAGAAGGAUCUUGAUGAA | – | – | 29.6 | 26.3
10 | CUAAAUCAUGUAGGAUAUGCGUGGCGAAGCUAUGCAGAAGGACAUGAGGAUCACCCAUGUCUAUCCGUCUGCGUACAGACGGAA | 25.1 | 186 | – | –
11 | UGGACCGAGCUAUCGGUUGACUCGGAGGAUAUGACAUGAGGAUCACCCAUGUGGGAUCUAAAUUGUCAGAAGGCUGGUUCUGGG | 675 | 229 | – | –
12 | GCGUCAGAAUUAAUUGUGACAGGCAGAAGGCUAUAUCUUAUGUUAGACAUGAGGAUCACCCAUGUAGAGGAUAUGCAGUUACAC | 7.77 | 17 | – | –
13 | AUGAGUAAAGCAGGAUAUCUAUUGUCUCUGUAACAUGAGGAUCACCCAUGUAGAGAAGGGCUUAGUCAUACACUUCGAAGUUGA | 9.13 | 10.1 | – | –
14 | UGAUAGGACAGAGGAUAUACGGAUAGGAUCUACUAUCAAACAAGUCCUACAUGAGGAUCACCCAUGUAGAAGGCUGUCCUAUCU | 16.1 | 22.2 | – | –
15 | CCUGUGUGAGGAUAUGGUGUUGGCCAAAAGGAAUAGCUCCUCCAGAAGGCACAUGAGGAUCACCCAUGUCGUGG | 18 | 81.9 | – | –
16 | GAGGUACAUGAGGAUCACCCAUGUGAGGAUAUAGUGGAAGAUUGAGAGAGGUGGAGGACUAGAAGGCACAGUGG | 67.3 | 66.2 | – | –
17 | GUAGCUAUCGCAGGAUAUCCUCAGGCGAAAGCCACAUGAGGAUCACCCAUGUAUAUAAAGAAUAUGGAGAAGGGCGAUAGCUAC | – | – | 1670 | 185
18 | GAAGUUAGAGGAUAUACAUGAGGAUCACCCAUGUGUGAAGUUAACUUUGUAUAUUAAUGUAGAAGGCUAACUUC | 42.5 | 118 | – | –
19 | UCCUUGUCCUGAGGAUAUCCGCGGUUCCCAAAAGGAGAAGGCAGGACAUGAGGAUCACCCAUGUACCCAGAAAACGUGCAGAAU | 9.87 | 42.7 | – | –
20 | GGGUCCAACACAGGAUAUGCUGGACUUUGUCCAGCAGAAGGGUGAAGAACAUGAGGAUCACCCAUGUGGAUCCAUAUAUUUAAU | – | – | 236 | 17.9
21 | CAGGAGAACACAGGAUAUCCGUAAGACAUGAGGAUCACCCAUGUUUGUGGCCCGCCAGGGCUGACGGAGAAGGGUGACUCGCAC | – | – | 9.04 | 5.81
22 | GGGAUAGGAGGAUAUGUUCUAGCUCACAUGAGGAUCACCCAUGUGGUGUCCGUUGGUAGCGCAGAAGGCUUACCUA | 792 | 662 | – | –
23 | UGCCGCAACAACACGGCAUCACAUGAGGAUCACCCAUGUUCACAGGAUAUGCGAUAGCCAACGAAGCAGAAGGGUGAUUACUUA | – | – | 31.9 | 215
24 | UCUAAGCGAAUCAAGAUGGAUAGAACAUGAGGAUCACCCAUGUAGGAUAUGCUACACAAAGUGUAGCAGAAGGACAAGCUUAGA | 25.9 | 36.2 | – | –
25 | AAAACAUGAGGAUCACCCAUGUAAAGAUCUGUUAAUAGAAGUGAGGAUAUACUAAAUUUUAGGUAGUAGAAGGCACUGGGUACA | – | – | 23.4 | 27.4
26 | ACGUGACGGUGCGCGAGCGGACGGAGAAGGCAGACAUGAGGAUCACCCAUGUGAGCCUGCUAUUCUGAGGAUAUCCGUCCACAC | 30.4 | 167 | – | –
27 | GAACGUGAGACGACCGUGGGUACAUGAGGAUCACCCAUGUGCAGAAGGCGAAUAUGACGAUGUGUCGAGGAUAUGCACAGCUCA | 22.4 | 97.6 | – | –
28 | UGUGAGUUGAUGUUAGAUCGGAGUACAUGAGGAUCACCCAUGUAGGAUAUUCAAAGACGCAGAUAGAAGAAGGACAUAGGUUUC | 15.2 | 14.3 | – | –

Row | Sequence | apparent Kd [1] [nM] | apparent Kd [2] [nM] | apparent Kd [3] [nM] | apparent Kd [4] [nM]
29 | UGAGAUGUAGUAGGAUAUCAGGUUACAUGAGGAUCACCCAUGUUAGAUUGGUGGAUAGAUGUUGAUGAGAAGGACUUUUGAGUG | 66.7 | 116 | – | –
30 | AAGGACUGUAAAUAAGUAGAAAUACAUGAGGAUCACCCAUGUAAGGAUAUCGUCAGGAAUACUGACGAGAAGGUACAUCAGUCC | 14.5 | 18.6 | – | –
31 | UGAGCGACCACAGGAUAUACUUGAGAAGACCGAGUAGAAGGGUGGAAGAGCGUGCAGUGACAUGAGGAUCACCCAUGUGGUUGU | – | – | 107 | 98.4
32 | GUGUAGACAGGAUAUGCUUUGAGCAUAUGAGAGUAUGCUCGACAUGAGGAUCACCCAUGUAGAAGGGUCUACAC | 12.1 | 12.9 | – | –
33 | ACAUGAGGAUCACCCAUGUAAAAUUAGGAUAUAUGACUGCACAUGAGGUUCACCCAUGUUCUACCGUAGAAGGGAUAAAUAAUU | – | – | 71.1 | 75.6
34 | AUAAUCACAUGAGGAUCACCCAUGUACCGAGCUAAAGCUACAUAGGAUAUGACAAGUAUAGCUUGUCAGAAGGGUGAGUCUCGC | – | – | 46.3 | 67.1
35 | CACCGUUACAGAGGAUAUCGUACAUGAGGAUCACCCAUGUAAUAAAUGAGAAUUUCGGAUGUAUGCGAGAAGGCUGGAAUCGGC | 28.5 | 36.1 | – | –
36 | UCAUACAUGACAUGACAUGACAUGAGGAUCACCCAUGUUUACAAGGAUAUGUUGAUGAAACAUCAACAGAAGGUGUAUUGGACU | 51.8 | 172 | – | –
37 | AUGAGAGCAGGAUAUGCAGGUGUGCCGGAAGAAAGAAGAGGACAUGAGGAUCACCCAUGUAGAAGGGCUAACCC | 41.1 | 19.8 | – | –
38 | AAGAGGUCAGGAUAUACGGAGAGAGGGAGUUGGUGAGGGUAACAUGAGGAUCACCCAUGUAGAAGGGACUAAGA | 22.4 | 24.7 | – | –
39 | UCGACGAAAGUCGAACGAUGUAGCAGAAGGACAUGAGGAUCACCCAUGUCAGCUGUAACAGCCAUGUAGGAUAUGCUACAUCGA | 3.96 | 5.54 | – | –
40 | UCUUUCGUUGUGAGGAUAUGCCCAAAUAAAAGCGGGCAGAAGGCACAUGAGGAUCACCCAUGUCCUGCGGUUUU | 22.8 | 288 | – | –
41 | UGUGAGUUGAUCUUAGAUCGGAGUACAUGAGGAUCACCCAUGUAGGAUAUUCAAAGACGCAGAUAGAAGAAGGACAUAGGUUUC | 15.1 | 13.8 | – | –
42 | AUGGUUGUCGUAGGAUAUGUAGGAUAUUCCUACAUGAGGAUCACCCAUGUUCGCAUGGAAGAAGGACAGAAGGACGAUGACCAG | – | – | 1020 | 9.57
43 | GUAAACGAUGAGGAUAUAUGAUAUCAAAGCAUCAUAGAAGGCAUCACAUGAGGAUCACCCAUGUGAUCUUCUUU | 17.5 | 78.5 | – | –
44 | UAAAUGUGAGGAUAUCAGGUGUGCUAGCGAACUGGUACAUCUGAGAAGGCACAUGAGGAUCACCCAUGUUCCUU | 17 | 61.5 | – | –
45 | UAUAUGUGAGGAUAUCAGGUGUGCUAGCGAACUGGUACAUCUGAGAAGGCACAUGAGGAUCACCCAUGUAUCUU | 27.7 | 105 | – | –
46 | GUGUACAGAGGAUAUACAUGAGCAUGGAAACAUGCAUCCUCACAUGAGGAUCACCCAUGUAGAAGGCUGUACAC | 26.6 | 31.6 | – | –
47 | UUGGAAGUCGUAGGAUAUGUAGGAUAUUCCUACAUGAGGAUCACCCAUGUUGACAUGGAAGAAGGACAGAAGGACGAUGUCCAU | – | – | 642 | 6.99
48 | UAGUGAUUGCAAGGAUAUGCUAGUUUUUAUUUGUGUUUGAUAACAAACAUGAGGAUCACCCAUGUGCAGAAGGUGCUAGAUAUG | – | – | 566 | 510
49 | CACUGCAAUGUAGGAUAUCGACUGGAAUACAGUCGAGAAGGACAUGAGGAUCACCCAUGUACUAAUAGUGAUAAUAAAGCAGUG | 14.6 | 54.1 | – | –
50 | CCAUGGCAUGUAGGAUAUCUCUGACAAAGUCAGAGAGAAGGACAUGAGGAUCACCCAUGUAAACCGAAAGGAACAUAGCCAUGG | 6.31 | 6.26 | – | –
51 | GUCAGCUCGUGAGGAUAUACAACACUGCUUCGGCAGUGUAUUAAAAUAACAUGAGGAUCACCCAUGUAGAAGGCACGAGCUGAU | 5.14 | 6.62 | – | –
52 | AUUUAGUCAGGAUAUACAUGAGGAUCACCCAUGUAAACUUUUAGUUUAAUUUGAAUGUGUAGAAGGGACAUUUU | 28.8 | 29.8 | – | –
53 | UUUUUUGUAGUGAGGAUAUCGUUGAGGAUGUGGAUCGAGAAGGCACAUGAGGAUCACCCAUGUUAGAUGUGGUU | 262 | 295 | – | –
54 | UGAGUGCGUGUUAGGAUAUGGUUUGGUGUUUCGGGCUAGAAGGGACAUGAGGAUCACCCAUGUAACUGGCGGGU | 53.3 | 51 | – | –
55 | GGUUGGCGAGGAUAUACAUGAGGAUCACCCAUGUGGUCCUGUGGCUGGUCUUACCUUUGUAGAAGGCGCGGGUC | 88.4 | 93.2 | – | –
